Assay results as given in ChEMBL document CHEMBL1687717 (Antimicrob Agents Chemother, 2008).
The source made the active and inactive calls. The calls are words filed in the database; no cut-off is given here.

Key:
[1] = test system: Human immunodeficiency virus 1; experiment: Antiviral activity against HIV1 infected in human T cells assessed as inhibition of viral infection at 100 ug/mL; format: functional, organism-based; conditions: T-cell
[2] = Effect on lactic acid production in Lactobacillus crispatus at 50 ug/ml after 8 to 24 hrs; format: ADME
Outline: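 Todd-Hewitt broth cultures of L. crispatus were started at 3.0 x 10^6/ml with or without nonformulated GML at 50 µg/ml and incubated at 37°C with shaking. Culture pH was measured on samples removed at set times as an acid-production read-out.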

Lactobacillus crispatus [3] = experiment: Suppression of cell viability loss of Lactobacillus crispatus in stationary phase culture at 100 ug/ml after 48 hrs; format: functional
Outline: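 Stationary-phase L. crispatus broth cultures were incubated a further 48 h at 37°C without GML or with GML at 100 µg/ml. Viable counts were then determined by plating.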

Rhesus monkey [4] = experiment: Toxicity in rhesus monkey assessed as induction of vaginal mucosal lesions administered twice daily dose of 5% compound-formulated gel for first 8 weeks followed by 3-weeks rest period and subsequent once daily dose for […] measured 6 months post dose by extensive colposcopy; format: organism-based, Macaca mulatta; conditions: in vivo, topical_or_ocular, 4383 h
Staphylococcus aureus [5] = experiment: Inhibition of Staphylococcus aureus MN8 infection induced IL-8 production in human HVEC assessed as at 100 ug/ml by enzyme-linked immunosorbent assay; format: functional, organism-based
Outline: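 Human vaginal epithelial cells in keratinocyte serum-free medium without antibiotics were seeded 2–3 days beforehand in 96-well plates. S. aureus MN8 was grown overnight in Todd-Hewitt broth, washed and resuspended in PBS at pH 7.2. Cells received 10^6–10^8 CFU in triplicate, with or without GML at 100 µg/ml, for 6 h. IL-8 was measured by ELISA.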

[6] = Effect on growth of Lactobacillus crispatus at 50 ug/ml after 24 hrs
Outline: (§1)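 L. crispatus grown in Todd-Hewitt broth flasks at 37°C with shaking, with or without nonformulated GML at 20, 50 or 100 µg/ml. The starting inoculum was 3.0 x 10^6/ml. Samples were taken over 24 h for CFU plate counts.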

[7] = Effect on growth of vaginal Lactobacillus flora in rhesus monkey administered twice daily dose of 5% compound-formulated gel for first 8 weeks followed by 3-weeks rest period and subsequent once daily dose for […] measured 6 months post dose; conditions: in vivo, topical_or_ocular, 4383 h
Outline: (§2)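 Rhesus macaques (9 on GML, 3 on vehicle per time point) received 1 ml intravaginal gel containing 50 mg GML in K-Y warming gel, or vehicle gel, by needleless syringe. Dosing was twice daily for 8 weeks, then 3 weeks of rest, then once daily for 11 weeks. Vaginal swabs were taken 1 h post-dose, held at 4°C, serially diluted in Todd-Hewitt broth and plated on chocolate agar at 37°C in 7% CO2.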

Staphylococcus aureus [8] = experiment: Growth inhibition of Staphylococcus aureus MN8 using 5% compound-formulated gel after 24 hrs; format: functional, organism-based
Outline: (§3)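 Agar disk test: paper disks carrying 30 µl of 5% GML in K-Y warming gel were placed on Todd-Hewitt agar lawns of about 10^6 L. crispatus or S. aureus MN8. Plates were incubated overnight at 37°C in 7% CO2 and scored for visible growth inhibition around the disks. Done in quadruplicate.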

[9] = Effect on growth of Lactobacillus crispatus using 5% compound-formulated gel after 24 hrs; outline: as §3
Lactobacillus crispatus [10] = experiment: Suppression of cell viability loss of Lactobacillus crispatus in stationary phase culture at 100 ug/ml after 48 hrs
[11] = Effect on growth of Lactobacillus crispatus at 20 ug/ml after 24 hrs; outline: as §1
Helicobacter = experiment: Bactericidal activity against Helicobacter at >=20 ug/ml; format: functional
Staphylococcus = experiment: Effect on growth of vaginal coagulase negative staphylococci flora in rhesus monkey administered twice daily dose of 5% compound-formulated gel for first 8 weeks followed by 3-weeks rest period and subsequent once daily dose for […] measured 6 months post dose; format: functional, organism-based; outline: as §2
Gardnerella = experiment: Bactericidal activity against Gardnerella at >=20 ug/ml; format: functional
Rhesus monkey [12] = experiment: Toxicity in rhesus monkey assessed as induction of vaginal inflammation administered twice daily dose of 5% compound-formulated gel for first 8 weeks followed by 3-weeks rest period and subsequent once daily dose for […] measured 6 months post dose by extensive colposcopy; format: organism-based, Macaca mulatta; conditions: in vivo, topical_or_ocular, 4383 h
Haemophilus = experiment: Bactericidal activity against Haemophilus at >=20 ug/ml; format: functional, organism-based

For `CCCCCCCCCCCC(=O)OCC(O)CO` (stereo unspecified) [GLYCEROL MONOLAURATE], the inhibition [1] was “Active”, the Activity [2] was “Non-toxic” and the Activity (Lactobacillus crispatus [3]) was “Active”. The Activity (Rhesus monkey [4]) was “Non-toxic”, the inhibition (Staphylococcus aureus [5]) was “Active” and the Activity [6] was “Non-toxic”. The Activity [7] was “Non-toxic”, the “growth inhibition (GI)” value (Staphylococcus aureus [8]) was “Active” and the Activity [9] was “Non-toxic”. The Activity (Lactobacillus crispatus [10]) was “Active”, the Activity [11] was “Non-toxic” and the inhibition (Helicobacter) was “Active”. For the same compound, the Activity (Staphylococcus) was “Non-toxic”, the inhibition (Gardnerella) was “Active” and the Activity (Rhesus monkey [12]) was “Non-toxic”. For the same compound, the inhibition (Haemophilus) was “Active”.
